The results in this text go back to ChEMBL document CHEMBL2010740, “Synthesis and evaluation of 2-amido-3-carboxamide thiophene CB₂ receptor agonists for pain management” (Bioorg Med Chem Lett, 2012).

Series [1] is described as follows: Metabolic stability in rat microsomes assessed as compound remaining after 30 mins. Conditions: read-out: Stability. It is filed as ADME, Microsome. A digest of the protocol: (§1)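 Metabolic stability: compound incubated with human or rat liver microsomes. Percent parent remaining was measured after 30 min.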
The target in a further series is Cannabinoid receptor 1 (Rattus norvegicus, UniProt P20272). The series can be described thus: Displacement of [3H]CP-55940 from rat recombinant CB1 receptor expressed in CHO cells after 90 mins. The format is cell-based. A digest of the protocol: (§2)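 Competitive binding: [³H]CP-55,940 displaced from membranes of HEK 293 cells stably transfected with human or rat CB₂, or CHO cells stably transfected with human or rat CB₁. Reported as pKi. Determinations >2 (duplicate of duplicate).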

In series [2] the test system is Rattus norvegicus. The series can be described thus: Neurotoxicity in ip dosed rat assessed as decrease in spontaneous locomotory activity after 30 mins. Conditions: in vivo, 0.5 h. The format is toxicity, organism-based. A digest of the protocol:
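Spontaneous horizontal locomotor activity in rats. Compound was given intraperitoneally 30 min before testing.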

Series [3] can be described thus: Cmax in rat at 10 umol/kg, ip. It is filed as ADME, organism-based. Details: dose 10 umol/kg, route intraperitoneal. Conditions: in vivo.
Series [4] can be described thus: Cmax in rat at 10 umol/kg, po. Particulars: in vivo. Details: dose 10 umol/kg, route oral. The format is ADME, organism-based.
Series [5] concerns the target T1, Cannabinoid receptor 2 (Rattus norvegicus) (UniProt Q9QZN9).
T1 sequence (whole entry): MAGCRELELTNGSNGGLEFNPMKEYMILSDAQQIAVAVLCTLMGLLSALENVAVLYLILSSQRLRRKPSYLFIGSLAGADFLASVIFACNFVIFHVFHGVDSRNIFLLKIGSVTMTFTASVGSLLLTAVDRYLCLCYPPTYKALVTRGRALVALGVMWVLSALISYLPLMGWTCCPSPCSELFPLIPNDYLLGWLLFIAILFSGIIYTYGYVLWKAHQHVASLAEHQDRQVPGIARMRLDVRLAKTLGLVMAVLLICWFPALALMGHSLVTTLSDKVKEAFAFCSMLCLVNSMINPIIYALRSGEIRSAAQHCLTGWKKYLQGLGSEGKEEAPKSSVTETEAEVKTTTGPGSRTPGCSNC
The series can be described thus: Agonist activity at rat recombinant CB2 receptor expressed in HEK293 cells assessed as inhibition of forskolin-induced cAMP production after 20 mins by ELISA relative to CP55940. The format is functional, cell-based. A digest of the protocol: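 cAMP assay in HEK 293 cells stably expressing the relevant CB receptor, with a fixed concentration of forskolin. cAMP was quantified by ELISA. Activation is given as percent of the CP-55,940 control response.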

The subject of series [6] is Rattus norvegicus. The series can be described thus: Analgesic activity in ip dosed rat chronic constriction injury model of neuropathic pain assessed as reduction in mechanical allodynia administered 2 weeks post-surgery measured after 30 mins. It is filed as functional, organism-based.
Series [7] can be described thus: Metabolic stability in human microsomes assessed as compound remaining after 30 mins. Particulars: read-out: Stability. It is filed as ADME, Microsome. A digest of the protocol: as §1
For series [8], the system named is Rattus norvegicus. The series can be described thus: Analgesic activity in rat complete Freund's adjuvant model of chronic inflammatory pain assessed as reduction in thermal hyperalgesia at 10 umol/kg, ip co-administered with CB2 antagonist SR144528. The format is functional. On the set-up: scale not given: the % may be the effect or the level left. A digest of the protocol:
(§3)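 Rat CFA inflammatory pain model. Read-out was thermal hyperalgesia in the CFA-injected right paw, with the left paw as control. Test compound and the CB₂ antagonist SR-144528 (10 µmol/kg ip) were given alone and combined, with vehicle controls.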

Series [9] in a line: Plasma protein binding in human. It is filed as ADME, cell-free. Particulars: read-out: PPB (converted).
Series [10] in a line: Plasma protein binding in rat. Conditions: read-out: PPB (converted). It is filed as ADME, cell-free.
The test system of series [11] is Rattus norvegicus. The series can be described thus: Analgesic activity in rat complete Freund's adjuvant model of chronic inflammatory pain assessed as reduction in thermal hyperalgesia at 10 umol/kg, ip. The format is functional. On the set-up: scale not given: the % may be the effect or the level left. A digest of the protocol:
as §3

Series [12] has as its system Rattus norvegicus. The series can be described thus: Analgesic activity in rat spinal nerve ligation model of neuropathic pain assessed as […] at 10 umol/kg, ip administered 2 weeks post-surgery measured after 30 mins. The format is functional. Details: scale not given: the % may be the effect or the level left. A digest of the protocol: (§4)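 Rat spinal nerve ligation (Chung) neuropathic pain model. Dosing was intraperitoneal, two weeks after surgery and 30 min before testing. Read-out was mechanical allodynia (paw withdrawal threshold), given as a dose–response.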

A further series has as its target T2, Cannabinoid receptor 2 (Rattus norvegicus, UniProt Q9QZN9).
T2 sequence (Q9QZN9 whole entry): T1 sequence (whole entry)
The experiment in a line: Displacement of [3H]CP-55940 from rat recombinant CB2 receptor expressed in HEK293 cells after 90 mins. The format is cell-based. A digest of the protocol: as §2

Series [13] deals with Rattus norvegicus. The experiment in a line: Analgesic activity in rat spinal nerve ligation model of neuropathic pain assessed as […] at 3 umol/kg, ip administered 2 weeks post-surgery measured after 30 mins. It is filed as functional. On the set-up: scale not given: the % may be the effect or the level left. A digest of the protocol:
as §4

Series [14] can be described thus: Half life in rat at 3 umol/kg, iv. The format is ADME, organism-based. Particulars: in vivo.
A short description of series [15]: Half life in rat at 10 umol/kg, po. The format is ADME, organism-based. Particulars: in vivo.
Series [16] in a line: AUC in rat at 10 umol/kg, po. The format is ADME, organism-based. Conditions: plasma.
In series [17] the test system is Rattus norvegicus. The series can be described thus: Analgesic activity in rat spinal nerve ligation model of neuropathic pain assessed as […] at 30 umol/kg, ip administered 2 weeks post-surgery measured after 30 mins. It is filed as functional. Details: scale not given: the % may be the effect or the level left. A digest of the protocol: as §4

SMILES strings stand for the structures.

Cannabinoid receptor 1, sequence (P20272 whole entry): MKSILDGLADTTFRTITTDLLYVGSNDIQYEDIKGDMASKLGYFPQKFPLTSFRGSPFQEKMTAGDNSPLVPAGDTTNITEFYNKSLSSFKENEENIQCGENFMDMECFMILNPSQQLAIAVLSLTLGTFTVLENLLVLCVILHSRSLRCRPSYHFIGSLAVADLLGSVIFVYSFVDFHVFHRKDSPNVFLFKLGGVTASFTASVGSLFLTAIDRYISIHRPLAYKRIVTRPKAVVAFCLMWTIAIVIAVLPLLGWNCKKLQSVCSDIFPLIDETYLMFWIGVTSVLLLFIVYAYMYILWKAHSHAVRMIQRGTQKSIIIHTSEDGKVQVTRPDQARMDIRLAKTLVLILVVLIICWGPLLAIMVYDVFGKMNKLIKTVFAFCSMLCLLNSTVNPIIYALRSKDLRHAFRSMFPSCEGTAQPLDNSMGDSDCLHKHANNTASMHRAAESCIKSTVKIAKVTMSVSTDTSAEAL

As to `CCCNC(=O)c1c(NC(=O)C23CC4CC(CC2C4)C3)sc2c1CCOC2`, the remaining at 0.5 h in [1] was 5%; in [7], 9%. The Ki at Cannabinoid receptor 1 is 302 nM; on Cannabinoid receptor 2 it was 33.9 nM. For the same compound, the Activity result in the series on Rattus norvegicus [2] is “Dose-dependent effect”; with Rattus norvegicus [6], “Dose-dependent effect”; in the series with Rattus norvegicus [8] it was 24%; in the series on Rattus norvegicus [11], 91%; in the series with Rattus norvegicus [12], 29%; in the series on Rattus norvegicus [13], 8%. The Activity with Rattus norvegicus [17] was found to be 60%. In addition, the results for the Cmax in series [3] and in series [4] were 150 ng/mL and 39 ng/mL, respectively. Besides, in [5], the Imax was 72%. The values for the fraction unbound in [9] and in series [10] were 0.02 and 0.03, respectively. The half-life in series [14] is 1.5 h; in [15], 1.6 h. The same compound returned an AUC in series [16] of 123 ng·h/mL.
